Columns and labels:
[1] = target: T1, Serine/threonine-protein kinase Nek1 (Homo sapiens, UniProt Q96PY6); assay: Inhibition of human recombinant NEK1 (1 to 505 residues) using RLGRDKYKTLRQIRQ as substrate incubated for 40 mins in presence of [gamma-33P]-ATP by radiometric scintillation counting assay
T1 sequence (Q96PY6 whole entry): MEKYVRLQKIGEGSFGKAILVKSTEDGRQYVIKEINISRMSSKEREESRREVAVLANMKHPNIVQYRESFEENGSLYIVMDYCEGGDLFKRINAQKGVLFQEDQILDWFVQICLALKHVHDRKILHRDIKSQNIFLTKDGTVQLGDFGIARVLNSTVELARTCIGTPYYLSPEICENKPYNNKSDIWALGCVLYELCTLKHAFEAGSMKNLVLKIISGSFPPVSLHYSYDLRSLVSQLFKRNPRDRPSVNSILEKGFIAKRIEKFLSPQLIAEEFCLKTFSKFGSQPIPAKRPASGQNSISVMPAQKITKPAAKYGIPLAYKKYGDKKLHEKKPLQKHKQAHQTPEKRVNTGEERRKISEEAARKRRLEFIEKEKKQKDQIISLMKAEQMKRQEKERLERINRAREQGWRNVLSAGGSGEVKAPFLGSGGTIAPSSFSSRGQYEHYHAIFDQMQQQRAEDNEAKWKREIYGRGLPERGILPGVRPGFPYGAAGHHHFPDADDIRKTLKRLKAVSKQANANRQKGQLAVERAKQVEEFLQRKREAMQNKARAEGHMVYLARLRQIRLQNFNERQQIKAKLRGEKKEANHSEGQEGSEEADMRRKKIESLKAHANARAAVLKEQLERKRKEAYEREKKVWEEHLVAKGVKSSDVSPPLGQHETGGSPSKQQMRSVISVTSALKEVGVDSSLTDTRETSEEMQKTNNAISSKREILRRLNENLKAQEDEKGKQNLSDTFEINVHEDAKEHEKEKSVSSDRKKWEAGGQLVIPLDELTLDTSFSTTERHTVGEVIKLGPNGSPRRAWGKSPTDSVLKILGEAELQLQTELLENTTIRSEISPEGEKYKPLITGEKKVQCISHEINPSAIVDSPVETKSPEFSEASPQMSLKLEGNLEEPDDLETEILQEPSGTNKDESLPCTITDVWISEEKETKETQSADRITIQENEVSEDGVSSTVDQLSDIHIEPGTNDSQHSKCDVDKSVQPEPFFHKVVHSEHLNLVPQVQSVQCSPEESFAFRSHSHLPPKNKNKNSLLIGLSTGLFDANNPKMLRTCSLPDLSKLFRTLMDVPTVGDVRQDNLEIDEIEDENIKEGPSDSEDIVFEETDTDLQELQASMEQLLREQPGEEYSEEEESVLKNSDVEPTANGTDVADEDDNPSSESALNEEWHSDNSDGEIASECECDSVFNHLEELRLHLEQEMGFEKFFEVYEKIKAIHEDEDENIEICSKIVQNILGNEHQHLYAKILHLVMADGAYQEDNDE
Procedure, shortened: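 Eurofins IC50Profiler radiometric assay on recombinant human Nek1 (1−505), ATP at 10 μM or 90 μM (near Km). Nine concentrations at half-log steps from 10 μM to 1 nM, with vehicle controls. IC50 and 95% CI obtained by four-parameter nonlinear regression. Mean of two independent experiments.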

[2] = target: T1, Serine/threonine-protein kinase Nek1; assay: Inhibition of human recombinant NEK1 (1 to 505 residues) using ULight-p70 S6K peptide as substrate incubated for 30 mins by LANCE Ultra TR-FRET assay
Procedure, shortened: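 Recombinant human Nek1 (1−505, 0.02 nM) in 50 mM HEPES pH 7.5, 1 mM EGTA, 10 mM MgCl2, 0.2 mM DTT, 0.01% Tween20, with 50 nM ULight-p70 S6K peptide and 60 μM ATP, 30 min at 22 °C. Stopped with EDTA plus Eu anti-phospho antibody, 1 h signal development. Ten half-log concentrations from 30 μM (10 μM for some) to 1 nM. Mean of two experiments.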

[3] = system: RAF proto-oncogene serine/threonine-protein kinase (Homo sapiens), P04049 [Y340D,Y341D]; assay: Inhibition of human c-Raf (Raf-1) Y340D/Y341D mutant (306 to end) as residual activity at 1 uM using inactive MEK1 as substrate incubated for 40 mins in presence of [gamma 33P]-ATP by radiometric scintillation counting assay relative to control
Procedure, shortened: (§1)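 Commercial radiometric panel of 50 kinases. Each recombinant human kinase was tested at a single compound concentration of 1 μM. ATP was set within 15 μM of the apparent Km for ATP for each kinase. Residual activity is relative to control and is the mean of two independent experiments.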

[4] = target: Serine/threonine-protein kinase Nek3 (Homo sapiens) (UniProt P51956); assay: Inhibition of recombinant full-length human NEK3 assessed as residual activity at 1 uM using myelin basic protein as substrate measured after 40 mins in presence of [gamma33P]ATP by radiometric scintillation counting method relative to control; procedure, shortened: as §1
[5] = target: Tyrosine-protein kinase receptor TYRO3 (Homo sapiens) (UniProt Q06418); assay: Inhibition of human RSE (451 to end residues) assessed as residual activity at 1 uM using KVEKIGEGTYGVVYK as substrate measured after 40 mins in presence of [gamma33P]ATP by radiometric scintillation counting method relative to control; procedure, shortened: as §1
Homo sapiens = species on record: Homo sapiens; assay: Inhibition of recombinant full length human CK2alpha2 assessed as residual activity at 1 uM using RRRDDDSDDD as substrate incubated 40 mins in presence of [gamma-33ATP] by scintillation counting based radiometry assay relative to control; procedure, shortened: as §1
[6] = target: Serine/threonine-protein kinase Nek7 (Homo sapiens) (UniProt Q8TDX7); assay: Inhibition of recombinant human NEK7 (2 to end residues) assessed as residual activity at 1 uM using FLAKSFGSPNRAYKK as substrate measured after 40 mins in presence of [gamma33P]ATP by radiometric scintillation counting method relative to control; procedure, shortened: as §1
[7] = target: Epidermal growth factor receptor (Homo sapiens) (UniProt P00533); assay: Inhibition of human recombinant EGFR (696 to end residues) assessed as residual activity at 1 uM using poly(Glu, Tyr) 4:1 as substrate incubated for 40 mins in presence of [gamma 33P]-ATP by radiometric scintillation counting assay relative to control; procedure, shortened: as §1
[8] = Permeability across apical to basolateral side in human Caco-2 cells at pH 6.5 to 7.4 by HPLC-MS/MS analysis; assay type: ADME, cell-based; details: Caco-2, pH 6.5, read-out: permeability
Procedure, shortened: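 Commercial Caco-2 assay, apical-to-basolateral direction at pH 6.5/7.4. Permeability and percent recovery taken from HPLC-MS/MS peak area response. Propranolol, labetalol, colchicine and ranitidine run in parallel as references.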

[9] = Toxicity in fluorescence-labelled Zebrafish pronephron assessed as increase in impaired renal clearance at 10 to 20 uM; design: species or system Danio rerio; details: in vivo, dose 10-20 µM
Procedure, shortened: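 Wild-type embryos exposed from 6 hpf to E3/0.2% DMSO controls or 10 and 20 μM compound, in E3 with 75 μM PTU. At 48 h, 100 nM PT-Yellow for 20 min, washed, then returned to compound up to 96 h total. Anesthetized embryos imaged in agarose molds by widefield microscopy, 33 Z-slices. Tubule fluorescence and area quantified from summed deconvolved projections. n = 3–5.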

Serine/threonine-protein kinase Nek3 (Homo sapiens), sequence (P51956 whole entry): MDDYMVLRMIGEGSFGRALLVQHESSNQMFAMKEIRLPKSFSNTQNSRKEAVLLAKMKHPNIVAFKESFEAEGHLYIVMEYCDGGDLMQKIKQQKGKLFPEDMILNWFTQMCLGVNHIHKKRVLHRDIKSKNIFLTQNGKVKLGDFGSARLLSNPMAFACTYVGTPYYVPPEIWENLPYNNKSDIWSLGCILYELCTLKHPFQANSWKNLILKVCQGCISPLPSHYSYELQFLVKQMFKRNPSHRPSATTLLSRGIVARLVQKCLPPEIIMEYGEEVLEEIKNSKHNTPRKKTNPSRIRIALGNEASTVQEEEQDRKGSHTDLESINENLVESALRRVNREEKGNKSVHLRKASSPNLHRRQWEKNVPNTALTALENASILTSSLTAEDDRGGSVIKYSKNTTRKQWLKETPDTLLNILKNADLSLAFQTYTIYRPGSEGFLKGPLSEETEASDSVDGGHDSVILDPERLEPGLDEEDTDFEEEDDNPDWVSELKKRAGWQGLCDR
Tyrosine-protein kinase receptor TYRO3 (Homo sapiens), sequence (Q06418 whole entry): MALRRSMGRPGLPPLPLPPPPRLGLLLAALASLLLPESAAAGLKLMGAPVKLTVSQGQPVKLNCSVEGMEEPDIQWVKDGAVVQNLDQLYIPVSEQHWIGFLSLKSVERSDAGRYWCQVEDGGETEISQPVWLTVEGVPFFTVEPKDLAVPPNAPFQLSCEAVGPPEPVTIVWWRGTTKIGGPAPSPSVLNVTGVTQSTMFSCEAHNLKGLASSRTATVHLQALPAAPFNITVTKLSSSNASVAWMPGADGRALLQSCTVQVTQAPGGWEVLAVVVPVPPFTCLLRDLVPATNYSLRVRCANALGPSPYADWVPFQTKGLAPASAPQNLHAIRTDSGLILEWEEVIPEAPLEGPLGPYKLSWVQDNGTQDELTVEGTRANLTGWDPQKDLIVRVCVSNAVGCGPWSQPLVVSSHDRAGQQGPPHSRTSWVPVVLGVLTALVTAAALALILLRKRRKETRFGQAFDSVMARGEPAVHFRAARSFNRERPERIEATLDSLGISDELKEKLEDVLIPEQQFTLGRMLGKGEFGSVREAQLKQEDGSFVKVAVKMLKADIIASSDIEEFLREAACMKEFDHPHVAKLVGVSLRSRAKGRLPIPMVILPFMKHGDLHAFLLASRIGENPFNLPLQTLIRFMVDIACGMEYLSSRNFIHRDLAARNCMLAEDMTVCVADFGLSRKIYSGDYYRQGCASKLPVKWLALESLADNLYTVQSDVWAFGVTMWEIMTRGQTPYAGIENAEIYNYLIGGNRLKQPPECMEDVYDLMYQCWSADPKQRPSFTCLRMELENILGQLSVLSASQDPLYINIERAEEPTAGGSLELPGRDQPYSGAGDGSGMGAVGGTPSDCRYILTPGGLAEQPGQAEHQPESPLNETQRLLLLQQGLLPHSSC
Epidermal growth factor receptor (Homo sapiens), sequence (P00533 whole entry): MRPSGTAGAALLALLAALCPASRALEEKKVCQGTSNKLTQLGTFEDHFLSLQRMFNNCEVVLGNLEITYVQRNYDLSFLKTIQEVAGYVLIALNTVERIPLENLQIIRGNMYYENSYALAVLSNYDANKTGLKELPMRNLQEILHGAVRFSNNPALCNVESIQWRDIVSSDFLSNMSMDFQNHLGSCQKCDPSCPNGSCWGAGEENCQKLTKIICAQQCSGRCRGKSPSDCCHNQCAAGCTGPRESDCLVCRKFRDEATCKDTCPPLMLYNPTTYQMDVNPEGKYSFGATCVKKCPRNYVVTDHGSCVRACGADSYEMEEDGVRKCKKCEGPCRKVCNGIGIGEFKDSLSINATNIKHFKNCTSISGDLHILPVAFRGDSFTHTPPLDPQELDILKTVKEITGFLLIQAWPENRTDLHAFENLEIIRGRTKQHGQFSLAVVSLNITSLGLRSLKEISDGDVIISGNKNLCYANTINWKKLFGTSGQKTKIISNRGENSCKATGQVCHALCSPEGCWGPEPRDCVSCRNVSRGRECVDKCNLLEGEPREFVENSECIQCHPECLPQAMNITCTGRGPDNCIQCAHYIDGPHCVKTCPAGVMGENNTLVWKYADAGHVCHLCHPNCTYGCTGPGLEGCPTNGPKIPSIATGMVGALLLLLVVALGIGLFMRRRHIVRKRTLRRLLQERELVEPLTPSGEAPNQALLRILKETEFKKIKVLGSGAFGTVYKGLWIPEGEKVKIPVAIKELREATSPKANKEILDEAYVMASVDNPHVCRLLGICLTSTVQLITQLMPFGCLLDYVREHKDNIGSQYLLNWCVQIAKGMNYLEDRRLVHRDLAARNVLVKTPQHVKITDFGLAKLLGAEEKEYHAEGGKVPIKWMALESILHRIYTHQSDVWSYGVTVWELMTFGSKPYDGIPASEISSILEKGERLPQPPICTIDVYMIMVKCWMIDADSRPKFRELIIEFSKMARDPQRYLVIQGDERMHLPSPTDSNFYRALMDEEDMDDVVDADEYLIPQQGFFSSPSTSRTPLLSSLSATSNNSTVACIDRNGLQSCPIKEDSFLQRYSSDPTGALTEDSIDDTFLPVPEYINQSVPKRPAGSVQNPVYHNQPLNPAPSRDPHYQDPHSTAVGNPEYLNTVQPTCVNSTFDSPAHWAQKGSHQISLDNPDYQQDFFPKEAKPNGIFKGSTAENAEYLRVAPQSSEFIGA
Serine/threonine-protein kinase Nek7 (Homo sapiens), sequence (Q8TDX7 whole entry, looked up): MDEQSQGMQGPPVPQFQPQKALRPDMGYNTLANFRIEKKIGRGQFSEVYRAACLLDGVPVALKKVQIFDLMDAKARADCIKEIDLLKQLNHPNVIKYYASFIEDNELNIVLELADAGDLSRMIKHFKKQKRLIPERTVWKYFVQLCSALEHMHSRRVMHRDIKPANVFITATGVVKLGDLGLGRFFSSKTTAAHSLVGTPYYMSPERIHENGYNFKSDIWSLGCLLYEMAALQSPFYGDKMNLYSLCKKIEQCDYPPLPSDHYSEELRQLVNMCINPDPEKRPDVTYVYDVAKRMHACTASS

What does the source list for O=S(=O)(N[C@@H](CO)Cc1c[nH]c2ccccc12)c1ccc(-c2ccnc3[nH]ccc23)cc1?
IC50 [1]: 330 nM; IC50 [2]: 330 nM; Activity [3]: > 75%; Activity [4]: > 75%; Activity [5]: > 75%; Activity (Homo sapiens): > 75%; Activity [6]: > 75%; Activity [7]: > 75%; Papp A→B [8]: 3.4 ×10⁻⁶ cm/s; Activity [9]: Toxic
